Source: ChEMBL document CHEMBL4138070, “Synthesis and biological evaluation of (-)-kunstleramide and its derivatives” (Medchemcomm, 2017)

Experiments:
Assay type in all cases: functional, cell-based
[1] = test system: MCF7; assay: Antiproliferative activity in human MCF7 cells assessed as reduction in cell number incubated for 48 hrs by SRB assay; settings: MCF7, 48 h
Procedure, shortened: (§1)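 Cell lines from ATCC, kept in DMEM with 10% FBS and 1% penicillin–streptomycin at 37 °C under 5% CO2. Seeded from 5×10^4 cells/ml suspension, grown 24 h, then treated with 1, 10, 50 and 100 μM for 48 h. Fixed with cold 10% TCA 1 h at 4 °C, stained with 0.057% SRB, dye dissolved in 10 mM Tris, read at 510 nm. IC50 is 50% cell-number decrease versus untreated control, from regression.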

[2] = test system: A549; assay: Antiproliferative activity in human A549 cells assessed as reduction in cell number incubated for 48 hrs by SRB assay; settings: A549, 48 h; procedure, shortened: as §1
[3] = test system: HeLa; assay: Antiproliferative activity in human HeLa cells assessed as reduction in cell number incubated for 48 hrs by SRB assay; procedure, shortened: as §1
[4] = test system: IMR-32; assay: Antiproliferative activity in human IMR32 cells assessed as reduction in cell number incubated for 48 hrs by SRB assay; settings: IMR-32, 48 h; procedure, shortened: as §1

SMILES	IC50 [1]	IC50 [2]	IC50 [3]	IC50 [4]
COc1ccc(C[C@@H](O)/C=C/C=C/C(=O)N2CCN(Cc3ccc4c(c3)OCO4)CC2)cc1OC	12.3 µM	7.58 µM	8.25 µM	8.23 µM
COc1ccc(C[C@@H](O)/C=C/C=C/C(=O)N2CCN(C(c3ccccc3)c3ccccc3)CC2)cc1OC	12.5 µM	10.6 µM	10.5 µM	11.9 µM
COc1ccc(C[C@@H](O)/C=C/C=C/C(=O)N2CCOCC2)cc1OC	16.2 µM	17.9 µM	16.4 µM	20.4 µM
COc1ccc(C[C@@H](O)/C=C/C=C/C(=O)N2CCN(c3ncccn3)CC2)cc1OC	14.7 µM	9.92 µM	12.6 µM	10.8 µM
CCN1CCN(C(=O)/C=C/C=C/[C@H](O)Cc2ccc(OC)c(OC)c2)CC1	11.5 µM	15.7 µM	11.7 µM	10.8 µM
O=C(/C=C/C=C/c1ccc2c(c1)OCO2)N1CCCCC1 [PIPERINE]	13 µM	11.9 µM	19.2 µM	10.2 µM
COc1ccc(/C=C\c2cc(OC)c(OC)c(OC)c2)cc1O [COMBRETASTATIN A4]	4.63 µM	6.45 µM	5.36 µM	5.72 µM
COc1ccc(C[C@@H](O)/C=C/C=C/C(=O)N2CCSCC2)cc1OC	20.2 µM	18 µM	20.6 µM	16.1 µM
COc1ccc(C[C@@H](O)/C=C/C=C/C(=O)N2CCN(C)CC2)cc1OC	17.1 µM	22.2 µM	16.5 µM	18.9 µM

Continued, in another order:

IC50 [1]	IC50 [2]	IC50 [3]	SMILES	IC50 [4]
18.1 µM	16.5 µM	13.4 µM	COc1ccc(C[C@@H](O)/C=C/C=C/C(=O)NCc2ccc(Cl)cc2)cc1OC	15.7 µM
15.3 µM	19.2 µM	10.7 µM	COc1ccc(C[C@@H](O)/C=C/C=C/C(=O)NCc2cc(OC)c(OC)c(OC)c2)cc1OC	13.4 µM
12.9 µM	13.8 µM	14.6 µM	CCNC(=O)/C=C/C=C/[C@H](O)Cc1ccc(OC)c(OC)c1	9.43 µM
12 µM	14.2 µM	9.75 µM	COc1ccc(C[C@@H](O)/C=C/C=C/C(=O)N2CCN(c3ccccc3)CC2)cc1OC	9.43 µM
26.6 µM	16.8 µM	9.45 µM	COc1ccc(CNC(=O)/C=C/C=C/[C@H](O)Cc2ccc(OC)c(OC)c2)cc1	17.4 µM
23.6 µM	8.13 µM	23.6 µM	COc1ccc(C[C@@H](O)/C=C/C=C/C(=O)N2CCN(c3ccccn3)CC2)cc1OC	11.1 µM
39.5 µM	16.4 µM	14.1 µM	COc1ccc(C[C@@H](O)/C=C/C=C/C(=O)N2CCCCC2)cc1OC	11 µM
26.2 µM	24.4 µM	14.1 µM	COc1ccc(C[C@@H](O)/C=C/C=C/C(=O)N2CCCC2)cc1OC	12 µM
33.6 µM	17.1 µM	12.9 µM	COc1ccc(C[C@@H](O)/C=C/C=C/C(=O)NCc2ccccc2)cc1OC	16.6 µM
